Reference: ChEMBL document CHEMBL3272109, “3-Substituted pyrazole derivatives as inhibitors and inactivators of liver alcohol dehydrogenase” (J Med Chem, 1979)
The source made the active and inactive calls. The rule behind the calls is not given here.

Columns and labels:
[1] = biological target: T1, Alcohol dehydrogenase (Equus caballus) (UniProt P00327+P00328); assay: Competitive inhibition of horse liver alcohol dehydrogenase using ethanol as substrate by spectrophotometric titration in presence of 1 mM NAD+
How it was run: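 Purified horse liver EE isoenzyme, dialysed and gel-filtered free of ethanol; 10 nM enzyme. Ethanol varied at 0.4–2 mM with NAD⁺ fixed at 1 mM, in 33 mM sodium phosphate pH 7, 25 °C. Rates recorded spectrophotometrically. Constants come from fitting to the competitive inhibition equation; errors are standard errors of the fit.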

Alcohol dehydrogenase = Alcohol dehydrogenase (Equus caballus, UniProt P00327+P00328); assay: Inhibition of horse liver alcohol dehydrogenase using ethanol as substrate assessed as dissociation constant by spectrophotometric titration in presence of 1 mM NAD+
How it was run: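 Difference titration at 300 nm, 0.1 M sodium phosphate pH 7.0, 25 °C, 1 mM NAD⁺, in a double-sector cuvette (0.438-mm path) against a separated-sector reference. Either 19–27 μM enzyme was titrated with pyrazole, or 100 μM pyrazole was titrated with enzyme. Kd from a Scatchard least-squares fit; SD of three determinations.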

[2] = biological target: T1, Alcohol dehydrogenase (Equus caballus); assay: Reversible inhibition of horse liver alcohol dehydrogenase using ethanol as substrate assessed as remaining enzyme activity at 1 mM by stopped-flow method in presence of 1 mM NAD+
[3] = biological target: T1, Alcohol dehydrogenase (Equus caballus); assay: Reversible inhibition of horse liver alcohol dehydrogenase using ethanol as substrate at 1 mM measured after 100-fold dilution in presence of NAD+; set-up: scale not given: the % may be the effect or the level left
[4] = biological target: T1, Alcohol dehydrogenase (Equus caballus); assay: Reversible inhibition of horse liver alcohol dehydrogenase using ethanol as substrate assessed as increase in enzyme activity at 1 mM measured after 40 mins of 100-fold dilution by stopped-flow method in presence of NAD+; set-up: scale not given: the % may be the effect or the level left
How it was run: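 0.94 μN enzyme was preincubated with 1 mM NAD⁺ and 1 mM pyrazole, then diluted 100-fold into assay mix (0.55 M ethanol, 1.75 mM NAD⁺, pH 9, 25 °C). NAD⁺ reduction followed at 340 nm for 40 min. Rates were taken as tangents at various times and expressed versus the original activity; an apparent first-order dissociation rate constant was derived.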

[5] = biological target: T1, Alcohol dehydrogenase (Equus caballus); assay: Reversible inhibition of horse liver alcohol dehydrogenase using ethanol as substrate assessed as reduction in enzyme activity at 0.1 mM compound in diluted assay mixture measured after 20 to 40 mins by stopped-flow method in presence of NAD+
[6] = biological target: T1, Alcohol dehydrogenase (Equus caballus); assay: Reversible inhibition of horse liver alcohol dehydrogenase using ethanol as substrate by stopped-flow method in presence of 1 mM NAD+
[7] = biological target: T1, Alcohol dehydrogenase (Equus caballus); assay: Inactivation of horse liver alcohol dehydrogenase using ethanol as substrate at 10 to 200 mM up to 5 mins by spectrophotometric titration in presence of 1 mM NAD+
How it was run: (§1)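 Enzyme (1 mg/mL) incubated with reagent under 5 min in 0.1 M Na₂P₂O₇ adjusted to pH 8.0 with H₃PO₄, 25 °C, with NAD⁺ where stated. Then 10 μL of reaction mixture diluted into 1 mL standard assay mixture, and the initial velocity of NADH production measured. Activity is given relative to the original.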

[8] = biological target: T1, Alcohol dehydrogenase (Equus caballus); assay: Inactivation of horse liver alcohol dehydrogenase using ethanol as substrate at 200 mM up to 5 mins by spectrophotometric titration; how it was run: as §1
[9] = biological target: T1, Alcohol dehydrogenase (Equus caballus); assay: Inactivation of horse liver alcohol dehydrogenase using ethanol as substrate at 10 mM up to 5 mins by spectrophotometric titration; how it was run: as §1

| inhibition [1] | Kd (Alcohol dehydrogenase) [µM] | SMILES | further results |
| --- | --- | --- | --- |
| Active | 170 | OCCc1cc[nH]n1 | – |
| Active | 5100 | CC(=O)c1cc[nH]n1 | – |
| Active | 6500 | O=C(O)c1cc[nH]n1 | – |
| Active | 60 | OCCCc1cc[nH]n1 | – |
| Active | 200 | ClCCc1cc[nH]n1 | Activity [2]: 67%; Activity [3]: 10%; Activity [4]: ≥ 48% |
| Active | 40 | ClCCCc1cc[nH]n1 | Activity [2]: 67%; inhibition [5]: 52%; Activity [3]: 10%; Activity [4]: ≥ 48% |
| – | 3.6 | OCc1cn[nH]c1 | – |
| – | 0.2 | c1cn[nH]c1 [PYRAZOLE] | Activity [6]: 3 ×10⁵ /M/s |
| – | 0.013 | Cc1cn[nH]c1 [FOMEPIZOLE] | – |
| – | 0.77 | OCCc1cn[nH]c1 | – |
| Active | 125 | Cc1cc[nH]n1 | – |
| – | 0.02 | ClCCCc1cn[nH]c1 | – |
| – | 0.56 | OCCCc1cn[nH]c1 | – |
| Active | 150 | OCc1cc[nH]n1 | – |

| SMILES | inhibition [1] | Kd (Alcohol dehydrogenase) [µM] | further results |
| --- | --- | --- | --- |
| ClCc1cn[nH]c1 | – | 2.7 | – |
| ClCc1cc[nH]n1 | Active | – | Activity [7]: inactive; Activity [8]: 98%; Activity [9]: 36% |
